RGS7-Gao reg = modulates binding of RGS7 to human Galphao. P09471. Multiplexed bead flow cytometry; actives lie on both sides. binding response (% of control), % at 10 µM. 220,000 compounds, 0.35% hits. AID 1439; in the data active = binding response below about 49% or above about 150%; inconclusive = no clear call, values can overlap the other calls; inactive = in between;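 note: fluorescent Galphao held in activated GDP-AlF4 state binding bead-coupled RGS7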
RGS4-Gao reg = modulates binding of RGS4 to human Galphao; Multiplexed bead flow cytometry; actives lie on both sides; binding response (% of control), % at 10 µM; 220,000 compounds, 0.33% hits; in the data active = binding response below about 49% or above about 150%; inactive = in between;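 note: fluorescent Galphao activated with aluminum fluoride binding bead-coupled RGS4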
RGS8-Gao reg = human RGS8-Galphao interaction regulation; multiplexed bead flow cytometry, RGS8-Galphao binding; actives lie on both sides; response (percent of control binding), % at 10 µM; 220,000 compounds, 0.34% hits; AID 1423; in the data active = response below about 60% or above about 140%; inactive = in between;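 note: Galphao activated as the GDP aluminium fluoride complex binding bead-coupled RGS8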
RGS16-Gao HTS = regulators of human RGS16-Galphao interaction. AID 1441. bead-based flow cytometry RGS16-Galphao binding, fluorescence; actives lie on both sides. O15492+P09471. binding response (% of control), % at 10 µM. 220,000 compounds, 0.38% hits; call rule not given here;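 note: Galphao activated by GDP with aluminum fluoride before binding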
ABCB1 inh = blocks JC-1 efflux by human ABCB1 transporter; P08183; CCRF-Adr cells, flow cytometry; inhibition, % at 6.6 µM; 190,000 compounds, 0.067% hits; in the data active = inhibition above about 40%;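 note: 0% = vehicle and 100% = reference inhibitor; higher value means more JC-1 retained so stronger ABCB1 efflux block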
Target sequence (P08183 whole entry, looked up): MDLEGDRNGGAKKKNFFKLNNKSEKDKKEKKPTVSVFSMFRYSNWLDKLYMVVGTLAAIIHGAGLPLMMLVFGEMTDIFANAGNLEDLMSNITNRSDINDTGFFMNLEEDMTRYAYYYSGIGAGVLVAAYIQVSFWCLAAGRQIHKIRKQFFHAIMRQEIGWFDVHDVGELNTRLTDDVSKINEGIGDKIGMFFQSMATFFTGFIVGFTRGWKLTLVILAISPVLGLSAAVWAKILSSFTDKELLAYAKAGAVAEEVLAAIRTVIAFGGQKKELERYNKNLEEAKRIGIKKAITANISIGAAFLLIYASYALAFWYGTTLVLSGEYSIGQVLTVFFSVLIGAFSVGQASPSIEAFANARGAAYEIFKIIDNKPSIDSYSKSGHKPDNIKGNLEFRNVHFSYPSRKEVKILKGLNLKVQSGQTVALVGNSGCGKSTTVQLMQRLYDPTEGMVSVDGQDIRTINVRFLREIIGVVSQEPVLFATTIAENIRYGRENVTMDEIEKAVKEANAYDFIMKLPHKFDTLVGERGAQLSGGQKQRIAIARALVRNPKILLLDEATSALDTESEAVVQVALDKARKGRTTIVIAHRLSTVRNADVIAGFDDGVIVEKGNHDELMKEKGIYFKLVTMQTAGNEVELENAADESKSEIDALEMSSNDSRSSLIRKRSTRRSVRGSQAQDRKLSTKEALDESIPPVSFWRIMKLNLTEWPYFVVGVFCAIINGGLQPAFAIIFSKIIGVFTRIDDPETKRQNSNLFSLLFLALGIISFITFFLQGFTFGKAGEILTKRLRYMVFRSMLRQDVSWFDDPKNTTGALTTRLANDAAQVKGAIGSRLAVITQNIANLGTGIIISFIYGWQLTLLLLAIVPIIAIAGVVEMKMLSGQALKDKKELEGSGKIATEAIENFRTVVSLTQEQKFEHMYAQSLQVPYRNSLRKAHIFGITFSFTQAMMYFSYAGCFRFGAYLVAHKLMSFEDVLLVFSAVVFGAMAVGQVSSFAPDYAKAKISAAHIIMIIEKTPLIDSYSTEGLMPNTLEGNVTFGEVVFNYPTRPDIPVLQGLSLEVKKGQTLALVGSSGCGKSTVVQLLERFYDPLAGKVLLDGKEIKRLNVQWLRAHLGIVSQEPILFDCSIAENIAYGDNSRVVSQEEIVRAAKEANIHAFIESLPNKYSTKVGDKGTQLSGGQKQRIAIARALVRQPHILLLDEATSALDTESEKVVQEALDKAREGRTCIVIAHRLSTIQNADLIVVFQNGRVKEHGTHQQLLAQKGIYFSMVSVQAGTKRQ
ABCG2 inh = inhibitors of human ABCG2 transporter, ABCB1 counter-screen | AID 1325 | 190,000 compounds, 0.1% hits | Q9UNQ0 | IgMXP3 cells, JC-1 efflux, flow cytometry | inhibition, % at 6.6 µM;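 active = inhibition above 80%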;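 note: 0% = DMSO and 100% = nicardipine control wells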
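Measure – % inhibition of efflux relative to nicardipine and DMSO · Test system – ABCG2 IgMXP3 and barcoded ABCB1 CCRF-Adr cell mix · Control set – nicardipine as high control, DMSO as low control · Compound – one concentration, 6.6 µM final · Signal – flow cytometry of retained JC-1 fluorescence · Timing – 10 min exposure at 25 °C with rotation, no wash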
ABCB1 single pt = confirmation of human ABCB1 transporter inhibitors, ABCG2 counter-screen | shares compounds with ABCG2 inh | CCRF-Adr cells, JC-1 efflux, flow cytometry | inhibition, % at 6.6 µM | 270 compounds, 7% hits;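 active = inhibition of pump activity above 50%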;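 note: 0% = DMSO and 100% = nicardipine full pump inhibition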
ABCG2 single pt = inhibits human ABCG2 efflux, confirmed at single point | shares compounds with ABCG2 inh | IgMXP3 cells, JC-1 efflux, flow cytometry | inhibition, % at 6.6 µM | 270 compounds, 6% hits | AID 1453;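 active = inhibition above 50%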;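 note: 0% = DMSO wells and 100% = nicardipine pump inhibitor wells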
IgMXP3 autofluor = counter-screen for ABCG2 inhibitors: compound fluorescence in IgMXP3 cells; shares compounds with ABCG2 inh; compound autofluorescence 488/530 nm, flow; stronger effect = higher value; fluorescence at 6.6 µM; 270 compounds, 30% hits; AID 1480;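 active = fluorescence in ABCG2-expressing cells above the plate's control-well mean plus 3 SD, cut at about 15 in these data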;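 note: median cell fluorescence with compound minus that of DMSO-treated control cells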
CCRF autofluor = CCRF-Adr autofluorescence flag for ABCB1 confirmation. fluorescence at 6.6 µM. CCRF-Adr cells, compound autofluorescence 488/530 nm, flow cytometry; stronger effect = higher value. shares compounds with ABCG2 inh. 270 compounds, 30% hits. AID 1483;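 active = fluorescence beyond the plate control mean plus 3 SD, with a fluorescence-to-maximum score over 2, cut at about 25 in these data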
An asterisk follows results filed as active. An excerpt weighted towards active compounds, which were near 0.9% of everything screened.

Results for O=c1c(Cl)c(NCc2ccc(F)cc2)cnn1C12CC3CC(CC(C3)C1)C2 ?
RGS7-Gao reg: 102.8; RGS4-Gao reg: 100.0; RGS8-Gao reg: 103.0; RGS16-Gao HTS: 108.5; ABCB1 inh: 1.8; ABCG2 inh: 16.8

Results for CCN1C(=O)C2(Nc3ccccc3-c3nc4ccccc4n32)c2cc(OC)ccc21 (configuration not stated) ?
RGS7-Gao reg: 120.7; RGS4-Gao reg: 116.7; RGS8-Gao reg: 119.5; RGS16-Gao HTS: 125.2; ABCB1 inh: 53.5*; ABCG2 inh: 15.9

What do the screens show for `Cc1cc(C)c(N=Cc2c(O)n(-c3nccs3)c(=O)c3ccccc23)c(C)c1`?
RGS7-Gao reg: 96.4; RGS4-Gao reg: 99.7; RGS8-Gao reg: 100.5; RGS16-Gao HTS: 98.1; ABCB1 inh: 4.0; ABCG2 inh: 11.3

Results for CCOC(=O)c1c(NC(=O)CSc2ncccn2)sc2c1CCN(Cc1ccccc1)C2 ?
RGS7-Gao reg: 103.4; RGS4-Gao reg: 107.5; RGS8-Gao reg: 119.0; RGS16-Gao HTS: 166.1; ABCB1 inh: 48.1*; ABCG2 inh: 66.9; ABCB1 single pt: 66.5*; ABCG2 single pt: 19.9; IgMXP3 autofluor: 47.2*; CCRF autofluor: 109*

How did O=C(NC1CCCCC1)C(c1cccnc1)N(C(=O)CCl)c1cccc(Cl)c1 (configuration not stated) do in these assays?
RGS7-Gao reg: 99.0; RGS4-Gao reg: 100.6; RGS8-Gao reg: 98.8; RGS16-Gao HTS: 93.0; ABCB1 inh: 3.3; ABCG2 inh: 11.7

What do the screens show for `COc1ccc(-c2nn(-c3ccccc3)cc2/C=C/C(=O)N2CCN(c3ccccn3)CC2)cc1`?
RGS7-Gao reg: 97.8; RGS4-Gao reg: 98.6; RGS8-Gao reg: 101.5; RGS16-Gao HTS: 102.7; ABCB1 inh: 48.0*; ABCG2 inh: 32.7; ABCB1 single pt: 33.3; ABCG2 single pt: 21.7; IgMXP3 autofluor: 18.1*; CCRF autofluor: 4.26

How did Cc1cccc(C(=O)NC(NCc2ccco2)C(Cl)(Cl)Cl)c1 (configuration not stated) do in these assays?
RGS7-Gao reg: 44.1*; RGS4-Gao reg: 48.8*; RGS8-Gao reg: 56.9*; RGS16-Gao HTS: 41.5; ABCB1 inh: 0.2; ABCG2 inh: 1.1

What do the screens show for `O=[N+]([O-])c1ccc(OCCN2CCCCCC2)cc1`?
RGS7-Gao reg: 99.0; RGS4-Gao reg: 100.7; RGS8-Gao reg: 103.1; RGS16-Gao HTS: 100.9; ABCB1 inh: -0.1; ABCG2 inh: 81.5*; ABCB1 single pt: 0.1; ABCG2 single pt: 2.8; IgMXP3 autofluor: 0.21; CCRF autofluor: 5.76

Results for CN(c1ccccc1)S(=O)(=O)c1cccc(C(=O)OCC(=O)NCCCN2CCCC2=O)c1 ?
RGS7-Gao reg: inconclusive; RGS4-Gao reg: 94.5; RGS8-Gao reg: 96.3; RGS16-Gao HTS: 93.9; ABCB1 inh: 0.0; ABCG2 inh: 0.0

Results for Cc1cc(N2CCC(C)CC2)nc(-c2ccccc2O)n1 ?
RGS7-Gao reg: inconclusive; RGS4-Gao reg: 101.7; RGS8-Gao reg: 99.1; RGS16-Gao HTS: 98.6

How did CCCN(C(=O)c1cc2c(s1)CCC2)c1c(N)n(Cc2ccccc2)c(=O)[nH]c1=O do in these assays?
RGS7-Gao reg: inconclusive; RGS4-Gao reg: 84.4; RGS8-Gao reg: 98.5; RGS16-Gao HTS: 92.2

Results for CCCOc1ccc(C(=O)NCC(c2cccs2)N(C)C)cc1OC (configuration not stated) ?
RGS7-Gao reg: 104.4; RGS4-Gao reg: 103.4; RGS8-Gao reg: 103.5; RGS16-Gao HTS: 99.7; ABCB1 inh: 1.2; ABCG2 inh: 3.9

What do the screens show for `COc1cc(C2C3=C(CCCC3=O)Nc3ccc4ncccc4c32)ccc1O` (configuration not stated)?
RGS7-Gao reg: inconclusive; RGS4-Gao reg: 102.6; RGS8-Gao reg: 99.4; RGS16-Gao HTS: 101.9; ABCB1 inh: 0.6; ABCG2 inh: 8.8

What do the screens show for `COc1cc(-c2nc3ccccn3c2/N=C/c2cc(OC)c(O)cc2Cl)ccc1O`?
RGS7-Gao reg: 96.4; RGS4-Gao reg: 98.2; RGS8-Gao reg: 96.9; RGS16-Gao HTS: 99.0; ABCB1 inh: 7.9; ABCG2 inh: 3.7

What do the screens show for `CCCN(CCC)CCOc1cc(C)ccc1C(C)C`?
RGS7-Gao reg: 100.7; RGS4-Gao reg: 95.7; RGS8-Gao reg: 97.2; RGS16-Gao HTS: 107.3; ABCB1 inh: 137.3*; ABCG2 inh: active; ABCB1 single pt: 0.8; ABCG2 single pt: -0.8; IgMXP3 autofluor: 13.3; CCRF autofluor: 37.3*

What do the screens show for `CCN(CC)S(=O)(=O)c1cccc(N=Nc2c(O)c3ccccc3oc2=O)c1`?
RGS7-Gao reg: inconclusive; RGS4-Gao reg: 103.0; RGS8-Gao reg: 97.1; RGS16-Gao HTS: 101.4

How did CC1=NN(c2ccc([N+](=O)[O-])cc2)C(=O)/C1=C\N(C)C do in these assays?
RGS7-Gao reg: 99.4; RGS4-Gao reg: 99.0; RGS8-Gao reg: 101.9; RGS16-Gao HTS: 105.9; ABCB1 inh: 6.2; ABCG2 inh: 80.4; ABCB1 single pt: 9.9; ABCG2 single pt: 38.4; IgMXP3 autofluor: -0.09; CCRF autofluor: -0.59

How did CSCCC(NC(N)=O)C(=O)NCc1cccc(Cl)c1 (configuration not stated) do in these assays?
RGS7-Gao reg: 105.0; RGS4-Gao reg: 108.7; RGS8-Gao reg: 109.3; RGS16-Gao HTS: 125.5; ABCB1 inh: 0.7; ABCG2 inh: 2.0

Results for Cc1oc2c(O)c(O)ccc2c(=O)c1-c1cnn(-c2ccccc2)c1 ?
RGS7-Gao reg: 46.4*; RGS4-Gao reg: 42.5*; RGS8-Gao reg: 66.7; RGS16-Gao HTS: 35.2; ABCB1 inh: -0.9; ABCG2 inh: -2.3
